# Measurements from publication PMC9064899 (The FEBS journal, 2021).
# Numbering of substitutions follows the chain as printed.
# Assays:
# Assay in all cases: Cell-based UBIAD1 functional assay
# UBIAD1 D236E = biological target: T1, UBIAD1 D236E (Homo sapiens, UniProt Q9Y5Z9, D236E)
# T1 sequence (Q9Y5Z9 1-338 D236E): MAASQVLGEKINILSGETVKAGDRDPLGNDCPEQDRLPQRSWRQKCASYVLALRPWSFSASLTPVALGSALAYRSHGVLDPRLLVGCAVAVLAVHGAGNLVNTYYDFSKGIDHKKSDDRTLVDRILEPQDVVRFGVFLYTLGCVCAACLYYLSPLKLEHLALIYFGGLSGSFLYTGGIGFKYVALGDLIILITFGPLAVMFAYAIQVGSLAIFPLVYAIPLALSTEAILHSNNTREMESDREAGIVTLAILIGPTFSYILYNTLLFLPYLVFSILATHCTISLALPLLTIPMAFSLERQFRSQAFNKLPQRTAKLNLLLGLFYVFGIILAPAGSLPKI
# Summary of the method: (§1)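 Wild-type or mutant human UBIAD1 in pCI-neo was transiently transfected into Ubiad1-knockout FIXgla-PC/HEK293 cells (DMEM/F12, 10% FBS). […] After 24 h, carboxylated FIXgla-PC in the medium was measured by ELISA. Activity was normalized to wild type (100%), and EC50 came from a curve fit. Mean ± SD, n=3 independent experiments.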
# UBIAD1 N102S = biological target: T2, UBIAD1 N102S (Homo sapiens, UniProt Q9Y5Z9, N102S)
# T2 sequence (Q9Y5Z9 1-338 N102S): T1 sequence (Q9Y5Z9 1-338 D236E) with N102S, E236D
# Summary of the method: as §1
# UBIAD1 R54A = biological target: T3, UBIAD1 R54A (Homo sapiens, UniProt Q9Y5Z9, R54A)
# T3 sequence (Q9Y5Z9 1-338 R54A): T1 sequence (Q9Y5Z9 1-338 D236E) with R54A, E236D
# Summary of the method: as §1
# UBIAD1 K181A = biological target: T4, UBIAD1 K181A (Homo sapiens, UniProt Q9Y5Z9, K181A)
# T4 sequence (Q9Y5Z9 1-338 K181A): T1 sequence (Q9Y5Z9 1-338 D236E) with K181A, E236D
# Summary of the method: as §1
# UBIAD1 C147S = biological target: T5, UBIAD1 C147S (Homo sapiens, UniProt Q9Y5Z9); conditions: 1 μM vitamin K3
# T5 sequence (Q9Y5Z9 2-338): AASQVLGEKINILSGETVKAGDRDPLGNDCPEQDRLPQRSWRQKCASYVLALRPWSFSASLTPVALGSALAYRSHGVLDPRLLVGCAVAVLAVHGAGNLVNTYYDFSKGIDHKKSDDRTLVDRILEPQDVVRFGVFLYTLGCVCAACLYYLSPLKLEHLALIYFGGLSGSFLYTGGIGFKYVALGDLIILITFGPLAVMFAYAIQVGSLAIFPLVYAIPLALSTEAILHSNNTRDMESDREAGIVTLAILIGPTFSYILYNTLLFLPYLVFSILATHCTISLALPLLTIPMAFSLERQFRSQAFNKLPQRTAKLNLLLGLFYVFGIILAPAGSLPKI
# Summary of the method: as §1
# UBIAD1 G177R = biological target: T6, UBIAD1 G177R (Homo sapiens, UniProt Q9Y5Z9, G177R)
# T6 sequence (Q9Y5Z9 1-338 G177R): T1 sequence (Q9Y5Z9 1-338 D236E) with G177R, E236D
# Summary of the method: as §1
# UBIAD1 D240N = biological target: T7, UBIAD1 D240N (Homo sapiens, UniProt Q9Y5Z9, D240N)
# T7 sequence (Q9Y5Z9 1-338 D240N): T1 sequence (Q9Y5Z9 1-338 D236E) with E236D, D240N
# Summary of the method: as §1
smiles,measurement,setting,value
"CC1=CC(=O)c2ccccc2C1=O [vitamin K3, menadione]",EC50,UBIAD1 D236E,22.6 ± 2.2 nM
same,EC50 value of vitamin K3 lower than that of D236A,UBIAD1 D236E; D236E vs D236A,4 fold
same,increase of EC50 value of vitamin K3 vs wild-type,UBIAD1 D236E; D236E vs WT,6 fold
same,Vitamin K-dependent carboxylation Activity ± SD,"UBIAD1 D236E; D236E, 1 μM vitamin K3",107.1 ± 4.9%
same,EC50,UBIAD1 N102S,3.9 ± 0.3 nM
same,Vitamin K-dependent carboxylation Activity ± SD,"UBIAD1 N102S; N102S, 1 μM vitamin K3",98.2 ± 3%
same,EC50,UBIAD1 R54A,84 ± 11.6 nM
same,Vitamin K-dependent carboxylation Activity ± SD,"UBIAD1 R54A; R54A, 1 μM vitamin K3",79.8 ± 2.6%
same,EC50,UBIAD1 K181A,11.9 ± 0.4 nM
same,Vitamin K-dependent carboxylation Activity ± SD,"UBIAD1 K181A; K181A, 1 μM vitamin K3",101.7 ± 3%
same,Vitamin K-dependent carboxylation Activity ± SD,UBIAD1 C147S,100.5 ± 3.7%
same,EC50,UBIAD1 G177R,3 ± 0.3 nM
same,Vitamin K-dependent carboxylation Activity ± SD,"UBIAD1 G177R; G177R, 1 μM vitamin K3",119.8 ± 1.2%
same,EC50,UBIAD1 D240N,11.2 ± 1.5 nM
same,Vitamin K-dependent carboxylation Activity ± SD,"UBIAD1 D240N; D240N, 1 μM vitamin K3",107.8 ± 2.5%
